Assay outcomes: PubChem, several laboratories
Shown is part of a subset that was picked to be rich in hits.
S1P3 antagonist – blocks the human S1P3 receptor. Q99500. CHO S1P3 NFAT-BLA reporter, FRET fluorescence, antagonist mode. inhibition, % at 4.98 µM. 170,000 compounds, 0.27% hits. AID 485;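 active means inhibition above the plate cutoff, the mean inhibition of test wells on that plate plus 3 SD, cut at about 28% in these data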;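 further: cells challenged with S1P at its EC80 of 0.8 µM; blue over green emission ratio from cleaved BLA substrate after 4 h stimulation; 0% = S1P-stimulated wells and 100% = unstimulated DMSO-only wells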
S1P4 ag – activates the human S1P4 receptor; O95977; 220,000 compounds, 0.35% hits; S1P4-expressing cell line, agonist reporter assay; AID 1509; activation, % at 4.98 µM; in the data active means activation above about 11%;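 further: 0% = DMSO vehicle and 100% = reference agonist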
Target sequence (O95977 whole entry, looked up): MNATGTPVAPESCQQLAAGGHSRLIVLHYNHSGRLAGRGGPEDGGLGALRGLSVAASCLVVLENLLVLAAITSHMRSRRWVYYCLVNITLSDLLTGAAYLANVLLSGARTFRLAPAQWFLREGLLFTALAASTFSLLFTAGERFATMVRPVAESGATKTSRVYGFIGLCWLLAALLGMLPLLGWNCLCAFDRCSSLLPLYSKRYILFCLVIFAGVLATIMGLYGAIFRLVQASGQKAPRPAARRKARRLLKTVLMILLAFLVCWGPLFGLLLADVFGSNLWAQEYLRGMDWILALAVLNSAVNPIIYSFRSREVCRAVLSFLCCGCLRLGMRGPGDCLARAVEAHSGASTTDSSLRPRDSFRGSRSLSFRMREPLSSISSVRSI
MDM2 E3 inh – blocks human Mdm2 ubiquitin ligase activity; cell-based MDM2 ubiquitination luciferase reporter, 2 h; 0 = plate control, 100 = twice control, blank-subtracted; Q00987; signal enhancement, % at 5 µM; 210,000 compounds, 0.11% hits;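 active means signal enhancement of 30% or more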;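 further: luminescence tracks abundance of the self-degrading MDM2-luciferase fusion protein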
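System: stable MDM2–luciferase fusion reporter cells / Input: 2000 cells seeded into each well / Schedule: 4 h settle plus 2 h compound, 37 °C / Compound: single-point 5 µM / Buffer or medium: cells held in DMEM / Benchmarks: control and blank well means / Evaluation: percent signal gain over controls, blank-subtracted / Measured by: luciferase luminescence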
L major viab – reduces viability of Leishmania major promastigotes. resazurin fluorescence viability. inhibition, % at 10 µM. 200,000 compounds, 9% hits. AID 1063; in the data active means inhibition above about 50%;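 further: promastigotes grown with compound for 44 hours at 28 °C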
S1P4 antag – human S1P4 receptor antagonism; S1P4-expressing cells, antagonist mode, reporter read-out; inhibition, % at 4.98 µM; O95977; 220,000 compounds, 0.26% hits; in the data active means inhibition above about 29%;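 further: 0% = wells stimulated with agonist and 100% = vehicle wells without agonist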
Starred values were filed as active, the others as inactive; x = no result shown.

SMILES	S1P3 antagonist	S1P4 ag	MDM2 E3 inh	L major viab	S1P4 antag
COCCCNCCOCCOc1ccc(Cl)cc1C(C)(C)C	-7.2	-1.7	-10.2	100.1*	1.7
C=CCNC(=O)c1cccc(C(F)(F)F)c1	x	3.1	-13.6	-1.4	8.3
COc1ccc(/C=C/C(=O)c2cc(Br)ccc2OC(=O)c2ccco2)cc1OC	-26.6	1.1	5.8	78.6*	11.2
Cc1ccc(S(=O)(=O)Cc2ccc(C(=O)N3CCN(Cc4ccccc4)CC3)o2)cc1	-8.4	-0.3	-18.8	99.0*	1.8
CC(C)(C)C1CCc2c(sc3nc(SCC(=O)O)nc(N)c23)C1 (stereo unspecified)	7.3	0.8	-3.8	x	-10.8
COc1ccc(Cl)cc1NC(=O)C/C(C)=N/NC(=O)Cc1ccccc1	-3.3	-0.7	0.4	-4.1	-1.4
CCCCOc1ccc(/C=C/C(=O)NC2=Nc3ccccc3NC(C)=C2C(=O)OCC)cc1OC	2.5	-0.8	-20.0	49.6	-7.5
Cc1ncc(CO)c(/C=N/NC(=O)c2ccc(Br)cc2)c1O	15.7	1.8	-5.8	97.7*	1.8
Cc1cccc(CN2CCN(C(c3ccccc3)c3ccc(Cl)cc3)CC2)c1 (stereo unspecified)	7.6	1.5	x	63.2*	-15.4
COc1ccc(-c2ccccc2)cc1NCc1ccc(OC)c(OC)c1	-12.9	0.3	-10.7	98.5*	-5.0
Cn1cccc1Cc1nnc(SCC(=O)NCC2CCCO2)n1C (stereo unspecified)	5.0	0.4	x	3.8	-1.5
Cc1cccc(N2CCN(C(=O)CCN3C(=S)NC(C)(C)CC3C)CC2)c1C (stereo unspecified)	-6.1	-1.6	-6.8	65.2*	-15.1
C#CC(C)OC(=O)Nc1cnccc1C(F)(F)F (stereo unspecified)	1.0	-0.8	-11.4	x	9.1
N/C(CCN1CCCCC1)=N/O	x	1.5	-5.9	-6.0	-6.4
Cc1ccc(OCC(=O)N2CCN(C(=O)CCC3CCCC3)CC2)cc1	-34.8	0.8	-18.1	-1.2	9.7
O=C(NCCCN1CCOCC1)c1cc2c(s1)CSC2	-8.8	-4.0	-11.3	80.4*	-0.3
OC(COc1c(F)cc(Br)cc1F)CN1CCN(c2ccc(F)cc2)CC1 (stereo unspecified)	-68.2	0.3	-0.7	86.6*	-2.3
O=C(CNC(=O)C1COc2ccccc2O1)N/N=C/c1ccc(O)cc1O (stereo unspecified)	6.3	-1.4	-11.2	98.0*	-4.8
OC(COC1CCCCC1)CN1CCN(c2ccccc2)CC1 (stereo unspecified)	-0.9	1.4	-15.2	20.3	7.7
Cn1c(=O)[nH]c(=O)c2c1nc(Br)n2C/C=N/NC(=O)c1ccccc1	-2.6	0.2	-0.7	x	-6.6
Cc1ccn2cc(-c3cccc(NC(=O)c4ccccc4)c3)nc2c1	5.8	-0.5	-7.1	71.6*	-20.6
COc1ccc(NC(=S)N(CCCN2CCC(C)CC2)Cc2cccs2)cc1Cl	-19.8	-3.0	-12.4	99.2*	9.1
COc1ccc(OC)c(NC(=O)CSc2nc3ccccc3cc2Cc2ccccc2)c1	x	-0.8	-22.6	82.1*	2.8
Cc1ccc(-c2csc(N(C)C(=O)c3c(C)nn(-c4ccccc4)c3Cl)n2)cc1	x	-1.9	-29.9	-7.0	-15.9
Cc1ccc(SCc2nc(N)nc(Nc3ccccc3C)n2)c(C)c1	0.1	-0.4	-6.6	60.0*	-3.3
SMILES	S1P3 antagonist	S1P4 ag	MDM2 E3 inh	L major viab	S1P4 antag
CCOC(=O)CSc1ncc(-c2ccc([N+](=O)[O-])cc2)[nH]1	17.1	0.4	-4.3	-2.0	-16.7
CCN(CC)Cc1cc(NC2=NS(=O)(=O)c3ccccc32)ccc1OC(=O)c1ccccc1	-3.5	0.5	-14.2	98.5*	-10.3
O=C(CSc1nnc(-c2ccncc2)o1)NCc1ccccc1	-0.8	-0.2	-3.6	50.0*	-8.6
Cc1ccccc1Nc1nc(N)nc(CN(C)Cc2ccccc2Cl)n1	-1.8	0.9	-5.5	50.7*	-15.7
COc1ccc(CN2CCN(CCc3ccccc3)C(CCO)C2)c(O)c1 (stereo unspecified)	2.2	0.6	-22.1	86.6*	-9.1
Cn1c(C(=O)OC(C(=O)NC(C)(C)C)c2cccnc2)cc2sccc21 (stereo unspecified)	-3.1	2.5	-6.0	94.9*	-0.5
COCCNc1nnc(SCC(=O)Nc2sc3c(c2C(=O)c2ccccc2)CCCC3)s1	7.5	0.6	x	7.2	-7.7
CCOCCCNCc1cc(Cl)ccc1OCC	-5.4	-0.8	-27.4	7.5	-1.6
